Measured values: ChEMBL document CHEMBL1125425, “Synthesis and muscarinic activities of quinuclidin-3-yltriazole and -tetrazole derivatives” (J Med Chem, 1992)

Legend:
[1] = target: Muscarinic acetylcholine receptor; assay: In vitro inhibition of [3H]QNB binding to Muscarinic receptor from rat cortical homogenates
[2] = target: Muscarinic acetylcholine receptor; assay: In vitro inhibition of [3H]OXO-M binding to Muscarinic receptor from rat cortical homogenates
[3] = target: Muscarinic acetylcholine receptor (Rattus norvegicus) (UniProt P08482+P08483+P08485+P08911+P10980); assay: Ratio of IC50(QNB) to IC50(OXO-M) was determined; type: protein assay
[4] = target: Muscarinic acetylcholine receptor; assay: Compound was tested in vitro for its binding affinity to muscarinic acetylcholine receptor from rat cortical homogenates using [3H]QNB as radioligand
[5] = target: Muscarinic acetylcholine receptor; assay: Compound was tested in vitro for its binding affinity to muscarinic acetylcholine receptor from rat cortical homogenates using [3H]OXO-M as radioligand
In short: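 Hooded Lister rat cerebral cortex washed membranes in 50 mM Tris pH 7.7 plus 2 mM MgCl2; 2 nM [3H]oxotremorine-M; nonspecific binding with 10 μM oxotremorine; 37 °C for 30 min; filtration on filters presoaked in 0.05% polyethylenimine, scintillation counting. IC50 is the geometric mean of at least two separate experiments, seven concentrations each.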

| SMILES | IC50 [1] | IC50 [2] | Ratio [3] | IC50 [4] | IC50 [5] |
| --- | --- | --- | --- | --- | --- |
| Cn1nnc(C2CN3CCC2CC3)n1 (centres undefined) | 5.1 µM | 0.14 µM | – | – | – |
| Cn1ncc(C2CN3CCC2CC3)n1 (centres undefined) | 4.5 µM | 0.048 µM | – | – | – |
| c1ncn(C2CN3CCC2CC3)n1 (centres undefined) | – | – | 65 | 28 µM | 0.43 µM |
| c1nncn1C1CN2CCC1CC2 (centres undefined) | 165 µM | 40 µM | – | – | – |
| Cn1nnnc1C1CN2CCC1CC2 (centres undefined) | 60 µM | 6.5 µM | – | – | – |
| Cn1cc(C2CN3CCC2CC3)nn1 (centres undefined) | 53 µM | 4.6 µM | – | – | – |
| c1nnnn1C1CN2CCC1CC2 (centres undefined) | – | – | 49 | 115 µM | 2.3 µM |
| Cc1cn(C2CN3CCC2CC3)nn1 (centres undefined) | 20 µM | 5 µM | – | – | – |
| O=C1CCCN1CC#CCN1CCCC1 [OXOTREMORINE] | 3.3 µM | 0.017 µM | – | – | – |
| Cn1nncc1C1CN2CCC1CC2 (centres undefined) | 29 µM | 0.93 µM | – | – | – |
| Cc1ncn(C2CN3CCC2CC3)n1 (centres undefined) | 4.5 µM | 0.075 µM | – | – | – |
| Cc1cnnn1C1CN2CCC1CC2 (centres undefined) | – | – | 4.9 | 33 µM | 6.7 µM |
| Cc1cnn(C2CN3CCC2CC3)n1 (centres undefined) | 1.6 µM | 0.17 µM | – | – | – |
| C[N+](C)(C)CC#CCN1CCCC1=O.[I-] [OXOTREMORINE METHIODIDE] | – | – | 1820 | 23 µM | 0.013 µM |
| c1nnn(C2CN3CCC2CC3)n1 (centres undefined) | 16 µM | 0.24 µM | – | – | – |
| Cn1cnc(C2CN3CCC2CC3)n1 (centres undefined) | 30 µM | 3.4 µM | – | – | – |
| Cc1nnn(C2CN3CCC2CC3)n1 (centres undefined) | – | – | 92 | 2.8 µM | 0.03 µM |
